Measured values from ChEMBL document CHEMBL1128732, “Synthesis and anticonvulsant activity of N-benzylpyrrolo[2,3-d]-, -pyrazolo[3,4-d]-, and -triazolo[4,5-d]pyrimidines: imidazole ring-modified analogues of 9-(2-fluorobenzyl)-6-(methylamino)-9H-purine” (J Med Chem, 1995).

Assays:
[1] = tested on: Rattus norvegicus; test: The compound was tested for anticonvulsant activity against maximal electroshock-induced seizures after intraperitoneal administration in rats; format: functional
How it was run: (§1)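 Male Wistar rats (Charles River) challenged with maximal electroshock. ED50 is the dose protecting 50% of animals against the hind limb extensor component, calculated by the Miller–Tainter method. With standard error: at least 12 animals per dose level, four doses per compound. Without standard error: three doses, six animals per point. Some compounds were given as the hydrochloride.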

[2] = tested on: Rattus norvegicus; test: The compound was tested for anticonvulsant activity against maximal electroshock-induced seizures after peroral administration in rats; format: functional; how it was run: as §1
[3] = pKa value of the compound; format: physicochemical
[4] = Partition coefficient (logP); format: physicochemical; details: octanol/water
How it was run: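 Octanol–water partition measured with a carbonate-buffered aqueous phase adjusted to pH 10.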

Compound	ED50 ([1]; Rattus norvegicus, ip) [mg/kg]	ED50 [1] [mg/kg]	ED50 ([2]; Rattus norvegicus, po) [mg/kg]	also measured
c1ccc(Cn2ccc3c(NC4CC4)ncnc32)cc1	36			
Nc1ncnc2c1cnn2Cc1ccccc1	> 25			
Nc1ncnc2c1ncn2Cc1ccccc1F		4.5		ED50 [2]: 12 mg/kg
Nc1ncnc2c1nnn2Cc1ccccc1F	> 25			
CN(C)c1ncnc2c1ccn2Cc1ccccc1F		11		ED50 [2]: 12 mg/kg
CN(C)c1ncnc2c1ccn2Cc1ccccc1		15		
Fc1ccccc1Cn1ccc2c(NC3CC3)ncnc21	> 50			
CNc1ncnc2c1cnn2Cc1ccccc1	7		15	
CNc1ncnc2c1ncn2Cc1ccccc1F [BW-A78U]		1.7		ED50 [2]: 2.5 mg/kg
CNc1ncnc2c1ccn2Cc1ccccc1F	6		12	pKa [3]: 5.56; logP [4]: 2.11
CNc1ncnc2c1cnn2Cc1ccccc1F	6		8	pKa [3]: 4.4; logP [4]: 1.94
O=C1NC(=O)C(c2ccccc2)(c2ccccc2)N1 [PHENYTOIN]		10		ED50 [2]: 20 mg/kg
CNc1ncnc2c1nnn2Cc1ccccc1F	3		8	pKa [3]: 2.49; logP [4]: 2.05
Nc1ncnc2c1cnn2Cc1ccccc1F	8		14	
